# sPLA2-III inh – Inhibits HGIII-sPLA2 liposome hydrolysis, primary screen; actives 0.56% (n = 370,000); Q9NZ20; AID 743126; QFRET BODIPY PC-A2 liposome hydrolysis, fluorescence; inhibition, % at 12.2 µM;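 active means inhibition above mean plus 3 SD of compounds lying within the high and low control bounds, cut at about 19% in these data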;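 further: 0% = median of test compound wells and 100% = no enzyme DMSO wells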
# Tb MetRS inh – blocks T. brucei methionyl-tRNA synthetase activity. purified T. brucei MetRS, ATP depletion, Kinase-Glo luminescence. inhibition, % at 11.9 µM. actives 0.4% (n = 360,000). AID 624268;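 active means inhibition above a per-plate cutoff of the control wells' mean inhibition plus 3 SD, cut at about 5.5% in these data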;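 further: 0% = DMSO wells median and 100% = median of wells with control inhibitor compound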
#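 Material: parasite MetRS enzyme / Replication: singlicate, one well per compound / Signal: luminescence of leftover ATP / Schedule: 2 h aminoacylation at 25 °C after 15 min preincubation / Medium: HEPES-MgCl2-KCl buffer plus DTT, spermine, BSA, pyrophosphatase / Doses: 11.9 µM single point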
# PLC-gamma1 inh – blocks human PLC-gamma1 enzyme activity | P19174 | purified PLC-gamma1, fluorogenic substrate, fluorescence | inhibition, % at 12.2 µM | actives 0.84% (n = 370,000) | AID 720700; in the data active means inhibition above about 9.5%
# PLC-beta3 inh – PLC-beta3 (human) inhibition, primary screen | Q01970 | Purified PLC-beta3, fluorogenic substrate, fluorescence | inhibition, % at 12.2 µM | actives 0.18% (n = 370,000) | AID 720704; in the data active means inhibition above about 11%;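 further: 0% = median of compound wells on plate and 100% = full blocker control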
# * marks the source's active call; other numbers are inactive results; nt = no result given; ! = not confirmed by another sample. Most compounds without a hit are left out; they make up all but 1.9% or so of the library.
SMILES,sPLA2-III inh,Tb MetRS inh,PLC-gamma1 inh,PLC-beta3 inh
CCN(CC)S(=O)(=O)c1ccc(OC)c(NC(=O)C(C)Oc2ccc3c(C)cc(=O)oc3c2)c1 (stereo not given),-8,0,-4,-7
COc1ccc(NC(=O)/C(Cl)=C(/Cl)S(=O)(=O)Cc2ccccc2)cn1,-1,-1,10*,7
Cn1c(=O)cc(OCCCC(=O)Nc2cc(-c3cn[nH]c3)ccn2)c2ccccc21,-3,nt,1,6
CC(C)C(C#CC1CC1)N(Cc1ccc2c(c1)OCO2)C(N)=NC(=O)/C=C/c1ccccc1 (stereo not given),-8,nt,-1,0
N#C/C(=C/c1ccc(Sc2nc3ccccc3[nH]2)o1)c1cccc(Br)c1,-15,19*,-36,-49
Cc1ccc(C(=O)Nc2ccc(Oc3ccc(C(=O)O)c(C(=O)O)c3)cc2)cc1C,3,-1,11*,4
O=C(Nc1ccccc1)Nc1nc2ncccn2c1-c1ccc(F)cc1,2,nt,-118,-136
Nc1ccc(Cn2ccc3c4c(N)nc(N)nc4ccc32)cc1,22*,0,-29,-41
Cc1cc(C(=O)COC(=O)c2ccc3c(c2)OCO3)c(C)n1Cc1cccs1,1,0,10*,4
CCCCc1c(-c2ccccc2OC)ncn1Cc1cccc(OC)c1,-7,nt,-4,-2
Cc1ccc(S(=O)(=O)/N=C2\SC(CC(=O)Nc3ccc(F)cc3)C(=O)N2c2ccccc2)cc1 (stereo not given),-79,0,7,11*
O=C(CN1C2=NCCN2c2ccccc21)c1ccc(Br)cc1,-45,5.9*,3,3
O=C(O)Cc1sc(N/N=C\c2ccccc2)nc1-c1ccccc1,23*,0,-55,-61
CN(Cc1ccccc1)C(=O)OCc1cn(Cc2ccc(F)cc2)nn1,5,nt,4,-1
COc1ccc(N2CSC3=C(C#N)C(c4cccs4)CC(=O)N3C2)cc1 (stereo not given),9,-1,9.9*,0
Cn1c(SCc2c(Cl)cccc2Cl)nnc1-c1cccs1,0,0,11*,-4
CCOC(=O)c1sc(=S)[nH]c1C,23*,0,1,-6
CCCC[C@H]1C2CC(OC(=O)Nc3ccc(C#N)cc3)C(C2)[C@H]2CCCCN21 (stereo not given in full),3,nt,0,-4
Cc1cc(C)nc(SCCN2CCCCC2)n1,4,0,13*,-9
CCCc1nnn(S(=O)(=O)c2ccc([N+](=O)[O-])cc2)c1CCC,10,0,12*,13*
Cc1ccc2c(c1)C1CS(=O)(=O)N(CCc3ccccc3)CN1C2 (stereo not given),12,nt,-9,-12
CN(C)CCCOc1ccc(Cl)cc1Br,-4,5.9*,4,5
Cc1ccccc1C(=O)NNC(=S)Nc1cccc(C(F)(F)F)c1,24*,-1,6,5
O=C(N/N=C/c1cccnc1)c1cc(-c2ccccc2Cl)nc2ccccc12,-5,7.1*,0,-3
CCOC(=O)C1(C(=O)OCC)Cc2c([nH]c3ccccc23)[C@]2(N1)C(=O)N(C)c1ccc(Br)cc12,-16,nt,10*,-4
SMILES,sPLA2-III inh,Tb MetRS inh,PLC-gamma1 inh,PLC-beta3 inh
Cc1cc(/C=N/n2c(COc3ccccc3)nc3ccccc3c2=O)c(O)c([N+](=O)[O-])c1,39*,-1,-19,-19
COc1cc(/C=N/NC(=S)NC2CC3CCC2C3)ccc1O (stereo not given),-6,0,-15,-26
CN(C)CC1CCCCC1OC(=O)/C=C/c1ccccc1 (stereo not given),3,3,1,2
CO/N=C/c1ccc(N2CCN(C(=O)c3ccc(C)cc3)CC2)c([N+](=O)[O-])c1,1,16*,-2,-3
Cc1ccsc1/C=N/n1c(C2CCCCC2)n[nH]c1=S,8,0,0,0
Cc1ccc(-n2c(SCC(=O)Nc3ccc(N4CCOCC4)cc3)nc3ccccc3c2=O)cc1,17,0,3,-5
Cc1[nH]c2ccc(C(=O)N3CCN(c4cccc(Cl)c4)CC3)cc2c1C,-53,0,-6,-22
COc1ccc(CN(CC#Cc2ccc(C)cc2)C(N)=NC(=O)CCc2ccccc2)c(OC)c1,-10,nt,-1,-6
COc1cc(C(=O)N/N=C/c2ccc(OC(=O)c3cccc(C)c3)cc2)ccc1O,-11,0,16*,3
Cc1ccc(C(=O)NNC(=S)NC(=O)c2ccccc2)cc1,35*,-1,7,2
CCCCC1CCC(C(=O)N(CCOC)c2c(N)n(CC(C)C)c(=O)[nH]c2=O)CC1 (stereo not given),8,0,14*,2
COc1ccc(C(c2nnnn2-c2ccc(OC)cc2)N2CCN(C/C=C/c3ccccc3)CC2)cc1 (stereo not given),-13,0,3,-1
Cc1nc2ncnn2c(C)c1CCC(=O)O,6,-1,10*,9
CCCCCCCCCc1conc1C(=O)CP(=O)(OC)OC,-18,0,-1,1
COc1ccc(C2C(C(=O)Nc3ccc(C)c(C)c3)CCC(=O)N2c2ccc(OC)cc2)cc1 (stereo not given),-21,nt,3,-4
C[C@H](O)[C@@H]1C(=O)N2CCc3c([nH]c4ccccc34)[C@@H]2C[C@@H]1N(C)C(=O)OCc1ccccc1,-23,nt,-79,-95
Cc1[nH]n(-c2ccccc2)c(=O)c1N=Nc1c(O)cc(S(=O)(=O)N(C)C)c2ccccc12,31*,0,-6,-7
O=C(CCCC(=O)N1CCc2ccccc21)N1CCc2ccccc21,10,0,-1,-48
O=c1ccc2cc3c([nH]c4ccc(Br)cc43)oc-2c1O,43*,3,10*,-10
COc1cc2c(=O)n(Cc3ccccc3)c(=O)n(CC(=O)NCCc3ccccc3)c2cc1OC,0,-1,9.5*,8
O=c1c2ccccc2ncn1-c1cccc([N+](=O)[O-])c1,20*,-1,3,-8
CCN1C[C@@H]2[C@@H]3C(=O)N(Cc4ccccc4)C(=O)[C@@H]3[C@](C)(C1=O)N2C(=O)c1ccccc1,8,0,2,11*
O=C(Nn1c(O)c(C=C2N=c3ccccc3=N2)sc1=S)c1ccccc1Cl,-11,-11,-34,-40
CCNC(=S)NNC(=O)c1ccncc1,3,0,0,2
CCOC(=O)c1ccc(NC(=O)CSc2nnc(-c3cccc(C)c3)n2C)cc1,6,nt,-1,-3
CNc1nc(Cl)nc(NC(C)(C)C)n1,1,0,-4,1
O=C1Nc2c(Cl)cc(Cl)cc2C12Nc1ccccc1S2 (stereo not given),-14,nt,-233,-305
CC(=NNC(=S)Nc1ccccc1)c1ccccn1,21*,0,6,6

# Source: PubChem (The Scripps Research Institute Molecular Screening Center)
